Bioassay records deposited in PubChem BioAssay by several laboratories.
UCH37 DUB inh: human UCH37 deubiquitinating enzyme inhibition; Q9Y5K5; purified proteasome/UCH37, Ub-AMC cleavage fluorescence; inhibition, % (no concentration beside the values); actives 0.33% (n = 330,000); AID 588478;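 active means mean inhibition over replicate wells above about 20%, limit read from the data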;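 further: 0% = compound-free wells with enzyme and 100% = wells lacking proteasome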
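Test system – human UCH37 enzyme supplied as purified proteasome complex · Incubation – 30 min preincubation with enzyme, 25 min cleavage at room temperature · Detection – AMC fluorescence from Ub-AMC cleavage, excitation 355 nm, emission 460 nm · Benchmarks – no-proteasome wells (full inhibition) and compound-free wells (no inhibition)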
Arrestin-AP2 inh: blocks beta-arrestin peptide binding to AP2 adaptin. actives 0.31% (n = 340,000). inhibition, % at 10 µM. FITC-arrestin peptide / GST-AP2 beads, flow cytometry; AP2 beta2 appendage carries R879A mutation;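 active means inhibition above a set limit, near 3 SD of compounds lacking own fluorescence, cut at about 54% in these data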;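 further: plate controls were DMSO wells for no effect and 5 µM unlabelled arrestin peptide for full effect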
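System: GST-AP2 R879A glutathione beads | Also added: FITC-arrestin peptide, 50 nM | Times: 12 min plus 1 h, RT | Signal: Bead flow cytometry, FITC channel | Buffer or medium: PBS with 0.05% Tween 20 and 0.1% BSA | Read-out basis: Percent drop in bead-associated FITC signal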
A3A deaminase: inhibitors of human APOBEC3A DNA deaminase; inhibition, % at 20 µM; AID 493011; recombinant A3A, FAM/TAMRA ssDNA deamination fluorescence; actives 0.41% (n = 330,000); P31941;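 active means at least 40% inhibition at 20 µM here, with at most 30% in a related deaminase screen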;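 further: plate controls were A3A with DMSO for no effect and wells lacking A3A enzyme for full effect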
PolyA inh: yeast polyadenylation inhibition | S. cerevisiae SKY197-pL101 polyadenylation reporter, beta-gal luminescence; efflux-impaired pdr1/pdr3 knockout yeast; score 100 = 6 SD above DMSO | activity score, % at 12 µM | actives 0.02% (n = 300,000) | AID 1875;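 active means lowest replicate activity score at least 50, where 100 means six control SD above control mean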;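 further: yeast exposed to compound for 9 h at 30 °C; higher score means more reporter readthrough which indicates perturbed polyadenylation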
A3G deaminase: APOBEC3G (human) deaminase inhibition | recombinant A3G, ssDNA deamination FAM/TAMRA fluorescence | Q9HC16 | actives 0.28% (n = 330,000) | inhibition, % at 20 µM | AID 493012;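 active means inhibition of at least 40% at 20 µM, with no more than 30% in the related APOBEC3A deaminase screen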;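 further: plate controls were DMSO wells with A3G for no effect and wells lacking A3G enzyme for full effect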
AHR act: activates the human aryl hydrocarbon receptor | P35869 | AHR-responsive luciferase reporter cells, luminescence | activation, % at 5 µM | actives 2.5% (n = 320,000) | AID 2796; in the data active means activation above about 47%;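 further: 0% = vehicle wells and 100% = reference agonist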
Target sequence (P35869 whole entry, looked up): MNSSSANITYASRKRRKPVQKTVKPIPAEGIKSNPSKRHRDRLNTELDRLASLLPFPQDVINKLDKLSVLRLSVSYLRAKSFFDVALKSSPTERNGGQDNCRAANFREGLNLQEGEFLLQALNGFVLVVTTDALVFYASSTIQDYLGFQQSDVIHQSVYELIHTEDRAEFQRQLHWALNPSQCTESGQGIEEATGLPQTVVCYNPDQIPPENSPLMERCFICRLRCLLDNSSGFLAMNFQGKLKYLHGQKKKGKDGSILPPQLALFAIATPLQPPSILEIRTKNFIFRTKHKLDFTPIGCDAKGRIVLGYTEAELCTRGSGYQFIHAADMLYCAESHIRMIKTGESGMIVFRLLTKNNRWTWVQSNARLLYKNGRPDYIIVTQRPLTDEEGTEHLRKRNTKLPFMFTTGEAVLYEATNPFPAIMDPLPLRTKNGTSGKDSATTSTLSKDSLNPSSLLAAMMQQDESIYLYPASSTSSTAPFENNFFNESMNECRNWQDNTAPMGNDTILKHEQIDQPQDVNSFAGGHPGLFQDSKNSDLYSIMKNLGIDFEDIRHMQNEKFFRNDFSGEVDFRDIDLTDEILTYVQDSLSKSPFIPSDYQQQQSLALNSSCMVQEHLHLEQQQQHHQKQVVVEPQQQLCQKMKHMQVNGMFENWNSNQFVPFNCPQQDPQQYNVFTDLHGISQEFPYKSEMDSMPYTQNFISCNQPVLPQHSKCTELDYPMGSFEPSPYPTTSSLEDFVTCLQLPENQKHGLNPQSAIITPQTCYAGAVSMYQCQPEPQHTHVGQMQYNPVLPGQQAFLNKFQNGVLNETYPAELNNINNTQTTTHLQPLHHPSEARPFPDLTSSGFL
An asterisk follows results filed as active; i = inactive; nt = not tested or not shown. Shown are actives, neighbours in structure and some others; about 3.4% of the full set was active somewhere.

SMILES	UCH37 DUB inh	Arrestin-AP2 inh	A3A deaminase	PolyA inh	A3G deaminase	AHR act
COc1cccc(C=NNC(=O)CCn2cnc3ccccc32)c1	6	nt	nt	nt	nt	nt
C=CCSc1nnc(-c2cc3c(s2)-c2ccccc2CC3)o1	i	3	3	13	4	66*
O=S(=O)(NN=C1CCCc2ccccc21)c1ccccc1	1	nt	nt	nt	nt	nt
Cc1nc2nc(SCC(=O)c3cccc([N+](=O)[O-])c3)[nH]c2cc1Br	nt	10	4	-4	-5	57*
COc1ccc(-c2cnnc(NN=Cc3ccc(-c4ccc([N+](=O)[O-])cc4)o3)n2)cc1	9	nt	nt	nt	nt	nt
O=C(COC(=O)/C=C/c1ccco1)NCc1ccccc1Cl	2	-2	-2	11	-4	2
Cc1ccc(S(=O)(=O)N2CCCN(C(=O)c3cc4ccccc4[nH]3)CC2)cc1	0	-6	2	0	2	62*
NC(=O)c1c(N=Cc2cccnc2)sc2c1CCCC2	-12	nt	nt	nt	nt	nt
COc1ccc(C2=Nn3c([n+](C)c4ccccc43)SC2)cc1	12	15	1	3	-3	59*
CCN(CC)C(=O)c1cc(-c2ccc3c(c2)OCO3)on1	2	25	-3	-3	-7	73*
Cn1ncc([N+](=O)[O-])c1C(=O)Nc1ccc(C2CCCCC2)cc1	4	5	-3	-10	-6	34
COc1ccc(O)c(C=NN=Cc2cccc([N+](=O)[O-])c2)c1	3	nt	nt	nt	nt	nt
CCSc1nnc2nc3[nH]c4c(C)cccc4c3nn12	6	-5	4	0	4	54*
O=C(O)c1ccccc1C(=O)Nc1nccs1	4	5	-2	6	-12	1
CCOc1cc(C(=O)NC2=NCCS2)cc(OCC)c1OCC	-1	17	2	-20	-2	55*
CC(=NNC(=O)CN1CCCCC1)c1ccccc1O	-1	nt	nt	nt	nt	nt
Clc1ccc(/C=N/Nc2nnc(-c3ncc[nH]3)c3ccccc23)cc1	nt	2	5	-14	-1	76*
COc1ccccc1/C=C1\C(=O)Nc2ccccc21	8	6	-6	-14	-2	nt
C=CCc1cccc(C=Nc2ncccc2O)c1O	4	nt	nt	nt	nt	nt
COc1ccc(-c2nc3cccc(C)n3c2NCc2ccco2)cc1OC	-364	-11	-4	3	-7	57*
COCCOC(=O)C1=C(C)NC2=C(C(=O)CC(c3cccs3)C2)C1c1ccsc1 (configuration not stated)	-77	25	1	4	-1	50*
O=C(Nc1cccnc1)Nc1cccc(F)c1	1	23	-4	3	-9	46
CC(=O)c1cc2c(cc1NC(=O)C1CN(C(C)=O)c3ccccc3O1)OCO2 (configuration not stated)	-15	0	-3	nt	-3	53*
Cc1cccc(-n2c(=O)[nH]c3c(C(N)=O)nc(C(C)C)nc32)c1	-48	-8	2	7	4	53*
CCOC(=O)c1c(C)oc2c1c(CN1CCN(C(=O)OCC)CC1)c(O)c1ccccc12	-1	1	0	-16	-4	50*
SMILES	UCH37 DUB inh	Arrestin-AP2 inh	A3A deaminase	PolyA inh	A3G deaminase	AHR act
Cc1ccc(S(=O)(=O)N=C(Sc2ccccc2C(=O)O)c2ccccc2)cc1	1	nt	nt	nt	nt	nt
Cc1cc(=O)[nH]c(NN=Cc2ccco2)n1	6	nt	nt	nt	nt	nt
N#Cc1ccccc1NC(=O)CSC1=Nc2ccccc2C2CC=NN12 (configuration not stated)	4	16	0	-5	2	34
COc1ccccc1OC(C)C(=O)Nc1ccc2c(c1)OCCO2 (configuration not stated)	2	9	2	12	-6	5
Cc1nnsc1C(=O)NN=Cc1c(F)cccc1Cl	0	nt	nt	nt	nt	nt
Oc1ccc(Br)cc1C=NN1CCN(Cc2ccccc2)CC1	7	nt	nt	nt	nt	nt
Cc1nc2sc(C(c3ccco3)N3CCc4ccccc4C3)c(O)n2n1 (configuration not stated)	4	4	6	5	9	51*
Cc1ccc(CSc2ccc3nnc(-c4cccnc4)n3n2)cc1	4	-1	2	-2	-1	71*
CC1(C)Cc2ccccc2C(C(=NNc2cccc(Cl)c2)C(N)=O)=N1	1	nt	nt	nt	nt	nt
COc1cccc(C(=O)NCC(=O)NN=C(C)/C=C/c2ccccc2)c1	5	nt	nt	nt	nt	nt
COc1ccc(NCC(=O)NN=CC2CCCCC2)cc1	1	nt	nt	nt	nt	nt
CC(=NNC(=O)c1cnccn1)c1ccc([N+](=O)[O-])cc1	9	nt	nt	nt	nt	nt
Clc1ccc(C2=Nn3c(nnc3-c3n[nH]c4c3CCC4)SC2)cc1	5	-1	-4	1	-7	49*
COc1cc2c(cc1OC)/C(=C/c1ccc(Cl)cc1)C(=O)OC2	6	3	-1	-47	-3	59*
CCn1nc(C)c(C=NNC(=O)c2cccc(OC)c2)c1C	0	nt	nt	nt	nt	nt
CCCc1nc(NCc2ccccn2)c2nnn(Cc3ccccc3F)c2n1	1	1	1	4	-4	1
CN(c1ccccc1)c1nc(N)c([N+](=O)[O-])c(Nc2cccc(F)c2)n1	5	-2	0	-8	-3	7
COc1ccccc1Nc1nc(NCCCN(C)C)nc(N)c1[N+](=O)[O-]	11	6	4	8	1	62*
O=C(Nc1cc(NC(=O)c2ccccc2F)ccc1Cl)c1ccccc1	2	33	-2	-5	-9	79*
COc1ccc(OC)c(Nc2nc(-c3cccs3)cs2)c1	2	-1	-4	-8	-9	48*
FC(F)(F)c1nnc(-c2ccccc2)nc1N1CCOCC1	3	18	-2	-20	-5	53*
CC(=O)c1cnc2c(-c3ccc(Cl)cc3)cnn2c1C	-2	-3	-3	nt	-4	-2
Oc1ccc(-c2n[nH]c(=S)n2Cc2ccco2)cc1	5	-4	-1	15	49*	-1
O=C(/C=C\Nc1cccc(F)c1)c1cccs1	0	-5	-3	0	-2	37
CC(=O)Nc1ccc(S(=O)(=O)NC2=C(N3CCN(c4ccc(F)cc4)CC3)C(=O)c3ccccc3C2=O)cc1	10	7	-1	-10	1	85*
SMILES	UCH37 DUB inh	Arrestin-AP2 inh	A3A deaminase	PolyA inh	A3G deaminase	AHR act
OCCCCC#Cc1c(-c2ccsc2)sc2ccccc12	nt	-4	5	-5	-6	49*
Cc1ccc2oc(N=C(N)NC(=O)C(C)(C)C)nc2c1	-4	nt	nt	nt	nt	nt
Cc1ccc(-c2nc3ncccc3o2)cc1N	-6	-7	-4	1	1	67*
CN1CCN(c2ccccc2NC(=O)c2ccccc2F)CC1	3	-6	4	0	0	4
CN(C)c1ccc(/C=C(/NC(=O)c2ccccc2)C(=O)NN=Cc2ccc([N+](=O)[O-])c(O)c2)cc1	20*	nt	nt	nt	nt	nt
COc1ccc(C(=O)CSC2=C(C#N)C3(CCCCC3)C(C#N)=C(N)N2)cc1	2	-1	0	-8	-6	52*
CC(=NNC(=S)Nc1cccc(C)c1)c1cccc([N+](=O)[O-])c1	-1	nt	nt	nt	nt	nt
COc1cccc(/C=N/NC(=O)CCn2c3ccccc3c3ccccc32)c1	nt	-3	-3	1	-5	73*
CCOc1ccccc1C(=O)NC(C)c1ccc2c(c1)OCO2 (configuration not stated)	0	-7	2	-16	-5	52*
